Test results from ChEMBL document CHEMBL1799942, “Design, synthesis and antifungal activities of novel 1,2,4-triazole derivatives” (2011).
In brackets after ≈: the same amount, converted by molar mass.

Tests used:
Format in all cases: functional
[1] = tested on: Candida parapsilosis; assay: Antifungal activity against Candida parapsilosis ATCC 0306392 by micro-broth dilution method; details: Lodderomyces parapsilosis
In short: (§1)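 Micro-broth dilution per NCCLS M27-A2. The C. parapsilosis strain is the ATCC 0306392 quality-control standard tested in each assay; the C. tropicalis strain is a clinical isolate. Compounds were in DMSO, serially diluted in growth medium, inoculated and incubated at 35 °C. MIC80 is the first well with about 80% growth reduction relative to the drug-free well.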

[2] = tested on: Aspergillus fumigatus; assay: Antifungal activity against Aspergillus fumigatus after 7 days by micro-broth dilution method; details: 168 h
In short: (§2)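 Broth microdilution following the NCCLS yeast reference method (M27-A2), run on clinical isolates of filamentous fungi. Compounds were dissolved in DMSO, serially diluted in growth medium, inoculated and incubated at 35 °C. Growth was read at 7 days. MIC80 is the first well with about 80% less growth than the drug-free well.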

[3] = tested on: Candida albicans; assay: Antifungal activity against Candida albicans ATCC Y0109 after 24 hrs by micro-broth dilution method; details: ATCC Y0109, 24 h
In short: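 Micro-broth dilution per NCCLS M27-A2 on the quality-control standard strain ATCC Y0109, included in each assay. Compounds were dissolved in DMSO, serially diluted in growth medium, inoculated and incubated at 35 °C, with growth read at 24 h. MIC80 is the first well showing roughly 80% growth reduction versus the drug-free well.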

[4] = tested on: Nannizzia gypsea; assay: Antifungal activity against Microsporum gypseum after 7 days by micro-broth dilution method; details: 168 h; in short: as §2
[5] = tested on: Trichophyton rubrum; assay: Antifungal activity against Trichophyton rubrum after 7 days by micro-broth dilution method; details: 168 h; in short: as §2
[6] = tested on: Candida tropicalis; assay: Antifungal activity against Candida tropicalis by micro-broth dilution method; in short: as §1
[7] = Antifungal activity against Fonsecaea compacta by micro-broth dilution method; in short: as §2
[8] = tested on: Cryptococcus neoformans; assay: Antifungal activity against Cryptococcus neoformans ATCC BLS108 after 72 hrs by micro-broth dilution method; details: ATCC BLS108, 72 h
In short: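 NCCLS M27-A2 microdilution on the ATCC BLS108 quality-control strain, tested in every assay. Compounds were taken up in DMSO, serially diluted in growth medium, inoculated and incubated at 35 °C. Growth was scored at 72 h. MIC80 is the first well with about 80% lower growth than the drug-free control well.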

| SMILES | MIC80 [1] | MIC80 [2] | MIC80 [3] | MIC80 [4] | MIC80 [5] | MIC80 [6] | MIC80 [7] | MIC80 [8] |
| --- | --- | --- | --- | --- | --- | --- | --- | --- |
| CCC(=O)Nc1ccc(N2CCN(CC(O)(Cn3cncn3)c3ccc(F)cc3F)CC2)cc1 (racemic) | 0.0156 µg/mL (≈ 0.0332 µM) | 4 µg/mL (≈ 8.5 µM) | 0.0156 µg/mL (≈ 0.0332 µM) | 0.25 µg/mL (≈ 0.531 µM) | 0.0625 µg/mL (≈ 0.133 µM) | 0.0156 µg/mL (≈ 0.0332 µM) | 0.25 µg/mL (≈ 0.531 µM) | 1 µg/mL (≈ 2.13 µM) |
| CCCC(=O)Nc1ccc(N2CCN(CC(O)(Cn3cncn3)c3ccc(F)cc3F)CC2)cc1 (racemic) | 0.0156 µg/mL (≈ 0.0322 µM) | 4 µg/mL (≈ 8.26 µM) | 0.00097 µg/mL (≈ 0.002 µM) | 0.0625 µg/mL (≈ 0.129 µM) | 0.0625 µg/mL (≈ 0.129 µM) | 0.0625 µg/mL (≈ 0.129 µM) | 0.25 µg/mL (≈ 0.516 µM) | 0.25 µg/mL (≈ 0.516 µM) |
| CC(C)C(=O)Nc1ccc(N2CCN(CC(O)(Cn3cncn3)c3ccc(F)cc3F)CC2)cc1 (racemic) | 0.0156 µg/mL (≈ 0.0322 µM) | 4 µg/mL (≈ 8.26 µM) | 0.0039 µg/mL (≈ 0.00805 µM) | 0.0625 µg/mL (≈ 0.129 µM) | 0.25 µg/mL (≈ 0.516 µM) | 0.0156 µg/mL (≈ 0.0322 µM) | 0.25 µg/mL (≈ 0.516 µM) | 1 µg/mL (≈ 2.06 µM) |
| CCCCC(=O)Nc1ccc(N2CCN(CC(O)(Cn3cncn3)c3ccc(F)cc3F)CC2)cc1 (racemic) | 0.0625 µg/mL (≈ 0.125 µM) | 1 µg/mL (≈ 2.01 µM) | 0.0156 µg/mL (≈ 0.0313 µM) | 0.25 µg/mL (≈ 0.501 µM) | 0.0625 µg/mL (≈ 0.125 µM) | 0.0625 µg/mL (≈ 0.125 µM) | 0.25 µg/mL (≈ 0.501 µM) | 0.25 µg/mL (≈ 0.501 µM) |
| CCCCCC(=O)Nc1ccc(N2CCN(CC(O)(Cn3cncn3)c3ccc(F)cc3F)CC2)cc1 (racemic) | 0.25 µg/mL (≈ 0.488 µM) | > 64 µg/mL | 0.0156 µg/mL (≈ 0.0304 µM) | 0.0625 µg/mL (≈ 0.122 µM) | 0.0625 µg/mL (≈ 0.122 µM) | 0.25 µg/mL (≈ 0.488 µM) | 1 µg/mL (≈ 1.95 µM) | 1 µg/mL (≈ 1.95 µM) |
| CC(C)(C)C(=O)Nc1ccc(N2CCN(CC(O)(Cn3cncn3)c3ccc(F)cc3F)CC2)cc1 (racemic) | 0.0156 µg/mL (≈ 0.0313 µM) | 16 µg/mL (≈ 32.1 µM) | 0.0156 µg/mL (≈ 0.0313 µM) | 0.0156 µg/mL (≈ 0.0313 µM) | 0.0039 µg/mL (≈ 0.00782 µM) | 0.0156 µg/mL (≈ 0.0313 µM) | 1 µg/mL (≈ 2.01 µM) | 0.25 µg/mL (≈ 0.501 µM) |
| CCCCCCC(=O)Nc1ccc(N2CCN(CC(O)(Cn3cncn3)c3ccc(F)cc3F)CC2)cc1 (racemic) | 0.0156 µg/mL (≈ 0.0296 µM) | > 64 µg/mL | 0.00097 µg/mL (≈ 0.00184 µM) | 0.0039 µg/mL (≈ 0.00741 µM) | 0.0039 µg/mL (≈ 0.00741 µM) | 0.0156 µg/mL (≈ 0.0296 µM) | 0.0625 µg/mL (≈ 0.119 µM) | 0.0625 µg/mL (≈ 0.119 µM) |
| CC(=O)Nc1ccc(N2CCN(CC(O)(Cn3cncn3)c3ccc(F)cc3F)CC2)c(F)c1 (racemic) | 0.0625 µg/mL (≈ 0.132 µM) | 4 µg/mL (≈ 8.43 µM) | 0.0625 µg/mL (≈ 0.132 µM) | 1 µg/mL (≈ 2.11 µM) | 0.25 µg/mL (≈ 0.527 µM) | 0.0625 µg/mL (≈ 0.132 µM) | 0.25 µg/mL (≈ 0.527 µM) | 1 µg/mL (≈ 2.11 µM) |
| O=C(CCl)Nc1ccc(N2CCN(CC(O)(Cn3cncn3)c3ccc(F)cc3F)CC2)c(F)c1 (racemic) | 0.0156 µg/mL (≈ 0.0307 µM) | 1 µg/mL (≈ 1.96 µM) | 0.0039 µg/mL (≈ 0.00766 µM) | 0.0156 µg/mL (≈ 0.0307 µM) | 0.0625 µg/mL (≈ 0.123 µM) | 0.0156 µg/mL (≈ 0.0307 µM) | 0.0625 µg/mL (≈ 0.123 µM) | 0.0625 µg/mL (≈ 0.123 µM) |
| C[C@@H]1[C@H](O)[C@@H](C)/C=C/C=C/C=C/C=C/C=C/C=C/C=C/[C@H](O[C@@H]2O[C@H](C)[C@@H](O)[C@H](N)[C@@H]2O)C[C@@H]2O[C@](O)(C[C@@H](O)C[C@@H](O)[C@H](O)CC[C@@H](O)C[C@@H](O)CC(=O)O[C@H]1C)C[C@H](O)[C@H]2C(=O)O [AMPHOTERICIN B] | 0.0156 µg/mL (≈ 0.0169 µM) | 4 µg/mL (≈ 4.33 µM) | 1 µg/mL (≈ 1.08 µM) | 0.0039 µg/mL (≈ 0.00422 µM) | 1 µg/mL (≈ 1.08 µM) | 0.0625 µg/mL (≈ 0.0676 µM) | 16 µg/mL (≈ 17.3 µM) | 1 µg/mL (≈ 1.08 µM) |

Further lines, results first:

| MIC80 [1] | MIC80 [2] | MIC80 [3] | MIC80 [4] | MIC80 [5] | MIC80 [6] | MIC80 [7] | MIC80 [8] | SMILES |
| --- | --- | --- | --- | --- | --- | --- | --- | --- |
| 0.0625 µg/mL (≈ 0.116 µM) | 1 µg/mL (≈ 1.85 µM) | 0.0156 µg/mL (≈ 0.0289 µM) | 0.0156 µg/mL (≈ 0.0289 µM) | 0.0625 µg/mL (≈ 0.116 µM) | 0.0625 µg/mL (≈ 0.116 µM) | 1 µg/mL (≈ 1.85 µM) | 0.0625 µg/mL (≈ 0.116 µM) | CCCCCCCC(=O)Nc1ccc(N2CCN(CC(O)(Cn3cncn3)c3ccc(F)cc3F)CC2)cc1 (racemic) |
| 1 µg/mL (≈ 1.76 µM) | 1 µg/mL (≈ 1.76 µM) | 0.0156 µg/mL (≈ 0.0274 µM) | 0.0156 µg/mL (≈ 0.0274 µM) | 0.0625 µg/mL (≈ 0.11 µM) | 0.25 µg/mL (≈ 0.44 µM) | 1 µg/mL (≈ 1.76 µM) | 0.0625 µg/mL (≈ 0.11 µM) | CCCCCCCCCC(=O)Nc1ccc(N2CCN(CC(O)(Cn3cncn3)c3ccc(F)cc3F)CC2)cc1 (racemic) |
| 0.25 µg/mL (≈ 0.419 µM) | 1 µg/mL (≈ 1.68 µM) | 0.0625 µg/mL (≈ 0.105 µM) | 0.0156 µg/mL (≈ 0.0261 µM) | 0.0625 µg/mL (≈ 0.105 µM) | 1 µg/mL (≈ 1.68 µM) | 0.25 µg/mL (≈ 0.419 µM) | 0.0625 µg/mL (≈ 0.105 µM) | CCCCCCCCCCCC(=O)Nc1ccc(N2CCN(CC(O)(Cn3cncn3)c3ccc(F)cc3F)CC2)cc1 (racemic) |
| 1 µg/mL (≈ 1.53 µM) | > 64 µg/mL | 0.25 µg/mL (≈ 0.383 µM) | 0.25 µg/mL (≈ 0.383 µM) | 0.25 µg/mL (≈ 0.383 µM) | 1 µg/mL (≈ 1.53 µM) | 4 µg/mL (≈ 6.13 µM) | 16 µg/mL (≈ 24.5 µM) | CCCCCCCCCCCCCCCC(=O)Nc1ccc(N2CCN(CC(O)(Cn3cncn3)c3ccc(F)cc3F)CC2)cc1 (racemic) |
